# According to ChEMBL document CHEMBL3822431, “Hydroxychalcone inhibitors of Streptococcus mutans glucosyl transferases and biofilms as potential anticaries agents” (Bioorg Med Chem Lett, 2016):
# Calls of active or inactive are those of the source. The calls are words filed in the database; no cut-off is given here.
# Columns and labels:
# [1] = biological target: T1, Glucosyltransferase-I (Streptococcus mutans serotype c (strain ATCC 700610 / UA159)) (UniProt P08987); assay: Inhibition of Wild-type Streptococcus mutans UA159 glucosyltransferase B at 50 uM by coomassie blue staining based SDS-PAGE method
# T1 sequence (whole entry): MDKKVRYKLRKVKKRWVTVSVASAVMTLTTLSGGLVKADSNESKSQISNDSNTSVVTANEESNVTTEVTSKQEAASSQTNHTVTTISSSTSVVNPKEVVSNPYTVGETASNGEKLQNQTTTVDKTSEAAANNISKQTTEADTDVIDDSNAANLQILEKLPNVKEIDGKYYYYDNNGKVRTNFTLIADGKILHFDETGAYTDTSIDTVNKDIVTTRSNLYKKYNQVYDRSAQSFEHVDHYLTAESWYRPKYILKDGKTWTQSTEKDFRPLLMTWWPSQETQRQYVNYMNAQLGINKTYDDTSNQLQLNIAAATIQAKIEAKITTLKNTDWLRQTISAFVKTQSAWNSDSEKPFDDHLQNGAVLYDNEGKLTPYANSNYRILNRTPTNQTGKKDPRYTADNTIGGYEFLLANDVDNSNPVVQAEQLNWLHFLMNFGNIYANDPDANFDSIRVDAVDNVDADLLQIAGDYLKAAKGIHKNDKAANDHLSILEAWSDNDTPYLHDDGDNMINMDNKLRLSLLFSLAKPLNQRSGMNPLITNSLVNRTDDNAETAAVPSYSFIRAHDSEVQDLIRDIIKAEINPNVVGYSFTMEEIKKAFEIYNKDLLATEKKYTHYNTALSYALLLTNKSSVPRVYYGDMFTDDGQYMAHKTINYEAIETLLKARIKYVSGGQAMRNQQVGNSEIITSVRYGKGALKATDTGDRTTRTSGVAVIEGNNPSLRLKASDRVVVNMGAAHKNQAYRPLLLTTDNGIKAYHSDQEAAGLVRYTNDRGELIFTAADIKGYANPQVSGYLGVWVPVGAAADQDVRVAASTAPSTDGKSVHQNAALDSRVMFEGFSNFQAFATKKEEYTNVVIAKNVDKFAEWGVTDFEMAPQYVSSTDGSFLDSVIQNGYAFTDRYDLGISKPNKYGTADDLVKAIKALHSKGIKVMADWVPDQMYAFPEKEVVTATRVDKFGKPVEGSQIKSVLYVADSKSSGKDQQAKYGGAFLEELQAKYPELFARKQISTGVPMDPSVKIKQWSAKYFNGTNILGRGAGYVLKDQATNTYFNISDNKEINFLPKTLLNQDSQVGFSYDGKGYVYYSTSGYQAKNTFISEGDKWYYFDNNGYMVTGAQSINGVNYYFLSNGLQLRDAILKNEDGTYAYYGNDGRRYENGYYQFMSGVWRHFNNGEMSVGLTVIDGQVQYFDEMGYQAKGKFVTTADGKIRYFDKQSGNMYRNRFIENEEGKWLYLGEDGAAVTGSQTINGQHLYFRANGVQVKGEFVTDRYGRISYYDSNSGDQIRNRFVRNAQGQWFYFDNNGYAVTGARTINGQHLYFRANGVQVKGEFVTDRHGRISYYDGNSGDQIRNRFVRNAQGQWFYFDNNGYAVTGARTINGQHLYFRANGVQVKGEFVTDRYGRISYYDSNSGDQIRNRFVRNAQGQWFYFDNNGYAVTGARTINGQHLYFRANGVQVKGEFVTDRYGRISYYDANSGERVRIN
# How it was run: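 Compound (50 µM) added to overnight S. mutans UA159 wild-type cultures; Gtfs collected and concentrated from supernatants, run on SDS-PAGE in duplicate; one gel Coomassie blue stained for protein levels.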
# [2] = biological target: T1, Glucosyltransferase-I (Streptococcus mutans serotype c (strain ATCC 700610 / UA159)); assay: Inhibition of Wild-type Streptococcus mutans UA159 glucosyltransferase B by zymography
# How it was run: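 S. mutans UA159 wild type co-incubated with compound at different concentrations; Gtfs concentrated from supernatants, separated by SDS-PAGE and assayed by zymography, glucan band intensity reflecting enzyme activity.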
# Streptococcus mutans [3] = assay: Inhibition of Gfp tagged Streptococcus mutans UA159 colony formation in guts of sucrose-dependent Drosophila colonization model at 50 uM measured 7 days post infection by fluorescent microscopy; format: functional, organism-based
# How it was run: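 Drosophila fed Gfp-tagged S. mutans with compound at 50 µM; DMSO as negative control, ΔgtfB mutant as biofilm-defective comparator; gut fluorescence examined by fluorescent microscopy 7 days after infection.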
# Streptococcus mutans [4] = assay: Growth inhibition of Streptococcus mutans UA159 after 16 hrs; format: organism-based; details: Streptococcus mutans, UA159, 16 h; read-out: IC50
# How it was run: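 S. mutans UA159 co-incubated with compound at various concentrations; growth measured at OD470.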
Compound,inhibition [1],inhibition [2],inhibition (Streptococcus mutans [3]),IC50 (Streptococcus mutans [4]) [µM]
O=C(/C=C\c1ccc(O)cc1O)c1cccc(O)c1,Active,Dose-dependent effect,Active,–
O=C(/C=C\c1ccc(O)cc1O)c1ccc(O)cc1,Active,–,–,–
O=C(/C=C/c1ccc(O)cc1O)c1cccc(O)c1 (stereo in doubt; 9a),Active,–,Active,–

# The next lines start with results.
inhibition [1],inhibition [2],Compound,inhibition (Streptococcus mutans [3]),IC50 (Streptococcus mutans [4]) [µM]
Active,–,O=C(/C=C/c1cc(O)c(O)cc1O)c1ccccc1O (stereo in doubt; 18c),–,–
Active,–,O=C(/C=C/c1ccc(O)cc1O)c1ccc(O)cc1,–,1060
